Consider 15 compounds from ChEMBL document CHEMBL1125847, “Interaction of GTP derivatives with cellular and oncogenic ras-p21 proteins” (J Med Chem, 1991).

SMILES strings stand for the structures.

The target in test [1] is GTPase HRas (Homo sapiens) (UniProt P01112). Kind of test: Inhibitory [3H]GDP concentration against oncogenic Ha-ras protein (p21 Leu-61). In short, it runs like this:
(§1)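 Filter-binding competition: GDP-bound Ha-ras p21 (1 μM; 1 μg) with [3H]GDP (3 μM per footnote, 2 μM in methods) plus analogue over a concentration range, in 50 mM Tris-HCl pH 7.5, 10 mM DTT, 0.5 mM MgCl2, 100 mM NH4Cl, 5 mM EDTA, 45 min, 37 °C. Quenched with cold Mg2+, filtered through nitrocellulose, counted. Krel = [3H]GDP concentration/analogue concentration at 50% inhibition.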

Test [2] has the same target. In words: Inhibitory [3H]GDP concentration against cellular p21 Ha-ras. In short, it runs like this:
as §1

Sequence of GTPase HRas (Homo sapiens) (P01112 whole entry, looked up): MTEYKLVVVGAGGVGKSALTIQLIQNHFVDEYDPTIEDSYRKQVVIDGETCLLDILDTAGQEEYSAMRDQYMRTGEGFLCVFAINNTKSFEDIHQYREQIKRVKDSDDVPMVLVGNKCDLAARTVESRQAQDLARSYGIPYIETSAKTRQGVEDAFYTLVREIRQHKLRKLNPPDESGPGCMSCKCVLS

On to `O=P(O)(O)OP(=O)(O)OP(=O)(O)OC[C@@H]1OC(n2cnc3c(O)nc(Nc4ccc(F)cc4)nc32)[C@@H](O)[C@H]1O` (stereo not given in full), for which the K rel in test [1] came to 2.38; in test [2], 1.77.
With `CN1CN(C2O[C@@H](COP(=O)(O)OP(=O)(O)OP(=O)(O)O)[C@H](O)[C@@H]2O)c2nc(N)nc(O)c21` (stereo not given in full), the values for the K rel in test [1] and in test [2] were 0.002 and 0.0024, respectively.
Regarding `Nc1nc(O)c2ncn([C@H]3O[C@@H](COP(=O)(O)OP(=O)(O)OP(=O)(O)O)[C@H](O)[C@@H]3O)c2n1`, the K rel was determined as 1.2 in test [1] and 1.1 in test [2].
`Cc1ccc(Nc2nc(O)c3ncn(C4O[C@@H](COP(=O)(O)OP(=O)(O)OP(=O)(O)O)[C@H](O)[C@@H]4O)c3n2)cc1` (stereo not given in full): the K rel was 1.34 in test [1] and 1.14 in test [2].
`O=P(O)(O)OP(=O)(O)OP(=O)(O)OC[C@@H]1OC(n2cnc3c(O)nc(NCCCCc4ccccc4)nc32)[C@@H](O)[C@H]1O` (stereo not given in full): the K rel worked out at 1.1 in test [1] and 1.19 in test [2].
With `O=P(O)(O)OP(=O)(O)OP(=O)(O)OC[C@@H]1OC(n2cnc3c(O)nc(Nc4ccc(Br)cc4)nc32)[C@@H](O)[C@H]1O` (stereo not given in full), the results for the K rel in test [1] and in test [2] were 2.1 and 2.28, respectively.
On to `O=P(O)(O)OP(=O)(O)OP(=O)(O)OC[C@@H]1OC(n2cnc3c(O)nc(Br)nc32)[C@@H](O)[C@H]1O` (stereo not given in full), for which the K rel in test [1] came out at 0.05; in test [2], 0.04.
Taken in the same sequence, the figures for `Nc1nc(O)c2ccn(C3O[C@@H](COP(=O)(O)OP(=O)(O)OP(=O)(O)O)[C@H](O)[C@@H]3O)c2n1` (stereo not given in full) were 0.05 and 0.08.
Taken in the same sequence, the figures for `Nc1nc(O)c2ncn(COC(CO)COP(=O)(O)OP(=O)(O)OP(=O)(O)O)c2n1` (stereo not given) were 0.0018 and 0.0014.
With `O=P(O)(O)OP(=O)(O)OP(=O)(O)OC[C@@H]1OC(n2cnc3c(O)ncnc32)[C@@H](O)[C@H]1O` (stereo not given in full), the figures for the K rel in test [1] and in test [2] were 0.09 and 0.11, respectively.
With `Nc1nc2c(ncn2[C@H]2CC[C@@H](COP(=O)(O)OP(=O)(O)OP(=O)(O)O)O2)c(=O)[nH]1`, the K rel in test [1] came out at 0.18; in test [2], 0.28.
`CCCCNc1nc(O)c2ncn(C3O[C@@H](COP(=O)(O)OP(=O)(O)OP(=O)(O)O)[C@H](O)[C@@H]3O)c2n1` (stereo not given in full): the K rel turned out to be 0.68 in test [1] and 0.59 in test [2].
For `Nc1nc(O)c2ncn(C3OC(COP(=O)(O)OP(=O)(O)OP(=O)(O)O)CC3O)c2n1` (stereo not given), the K rel in test [1] and in test [2] was 0.85 throughout.
On to `Nc1nc2c(ncn2COCCOP(=O)(O)OP(=O)(O)OP(=O)(O)O)c(=O)[nH]1`, for which the K rel in test [1] was found to be 0.0011; in test [2], 0.0012.
For `CCCCc1ccc(Nc2nc(O)c3ncn(C4O[C@@H](COP(=O)(O)OP(=O)(O)OP(=O)(O)O)[C@H](O)[C@@H]4O)c3n2)cc1` (stereo not given in full), the K rel in test [1] amounted to 6; in test [2] it was 3.3.
